# Experimental data taken from PubChem BioAssay.
# Values without a mark were called inactive. Inconclusive results are not listed. Activity calls are given as the source filed them.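 How the source made its calls, unless noted: active means RAM network inhibition above 8.4% in each of two replicates, 3 SD over the compound average; inconclusive means above 8.4% inhibition in only one replicate; inactive means 8.4% inhibition or less in each replicate.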
# Tests used:
# [1] = OD615 S. cerevisiae growth inhibition, permissive medium, pilot counter-assay, permissive growth control for S. cerevisiae lifespan shortening project (AID 705;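 active means growth inhibition above 25% in both replicates, a cutoff set 3 SD above the mean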); settings: OD615, 24 h, at 10 µM, stronger effect = higher value
# How it was run: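 Material: engineered DeaD yeast; Compound: one dose 10 µM, DMSO 0.25% final; Detection: absorbance (optical density) at 615 nm; Buffer or medium: permissive raffinose/galactose medium; Timing: 24 h exposure, 30 °C.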
# [2] = Restrictive medium S. cerevisiae growth inhibition, OD615, pilot screen of yeast lifespan reduction project, restrictive growth control (AID 706;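 active means growth inhibition above a set limit, 3 SD over mean compound inhibition, in both replicates, cut at about 43% in these data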;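 further: modified DeaD lifespan yeast strain shifted to restrictive glucose medium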); settings: OD615, 48 h, at 10 µM, stronger effect = higher value
# How it was run: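 Buffer or medium: restrictive glucose medium (CSMM-D); test system: modified S. cerevisiae; doses: single dose of 10 µM compound final, 0.25% DMSO; schedule: 48 h compound exposure at 30 °C; detection: absorbance (optical density) measured at 615 nm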
# [3] = viability gain of MRP-1-high H69AR cells under doxorubicin, pilot screen, MRP-1 activator project, CellTiter-Glo, duplicate (AID 807;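 active means viability increase at or above a cutoff of the median across tested compounds plus 3 SD, cut at about 8.5% in these data, passing the limit was not always enough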;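 further: compound pretreatment 18-22 h then 72 h combined with doxorubicin; 0% = doxorubicin alone and 100% = vehicle without doxorubicin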); settings: H69AR viability with doxorubicin, CellTiter-Glo luminescence; at 10 µM; stronger effect = higher value
# [4] = growth suppression of beta-catenin knockout HCT116, pilot screen, human colon tumor cells (AID 823;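 active means cell viability at or below a set limit in both duplicate runs, the limit being the all-compound median minus 4 SD, cut at about 23% in these data, passing the limit was not always enough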;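 further: 0% = wells killed by 20 µM Hyamine and 100% = untreated DMSO cell wells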); settings: CellTiter-Glo, 60 h, at 10 µM, stronger effect = lower value
# [5] = growth suppression of PTEN-deleted HCT116, pilot screen, cell-based, HCT116 clonal line, CellTiter-Glo (AID 824;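 active means viability at or below 27.92% in each of two runs, the all-compound median minus 4 SD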;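 further: 0% = 20 µM Hyamine control and 100% = vehicle cell control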); settings: 60 h, at 10 µM, stronger effect = lower value
# [6] = inhibitors of the yeast RAM network, pilot screen, dse1pr::URA3 reporter, 5-FOA selection (AID 869;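 active means inhibition over a set limit, the all-compound mean plus 3 SD, in both replicate runs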;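 further: 0% = DMSO wells with no growth and 100% = 10 µM 1-NA-PP1 with full growth; RAM network block rescues cells from 5-FOA so hits raise OD615 growth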); settings: S. cerevisiae dse1pr::URA3 5-FOA growth, OD615, 2 d; at 10 µM; stronger effect = higher value; strain carries analog-sensitive mutant Cbk1 kinase
# [7] = RAM signaling pathway blockade in yeast – S. cerevisiae, Pdr1DBD-CYC8 efflux-inhibited sensitized strain, primary screen (AID 1298);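 further: 0% = DMSO untreated cells without growth and 100% = 10 µM 1-NA-PP1 full growth; higher means more yeast growth rescued from 5-FOA killing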; settings: S. cerevisiae cbk1-as DSE1-URA3 strain, 5-FOA growth OD615, 2 d; at 50 µM; stronger effect = higher value
Compound,growth inhibition [1],growth inhibition [2],viability increase [3],viability [4],viability [5],inhibition [6],RAM network inhibition [7]
CCN1CCN(CCCNC(=O)c2ccc3c(c2)NC(=O)c2ccccc2S3)CC1,-15.9%,-14.5%,-2.37%,90.6%,95.4%,0.905%,5.84%
CCc1nc(SCC(=O)c2ccc(C)c(C)c2)n[nH]1,-9.29%,4.11%,2.14%,102%,104%,0.56%,6.63%
CCc1ccc(NC(=O)CSc2nc3c(c(=O)n(C)c(=O)n3C)n2C)cc1,3.77%,-8%,-1.41%,91.8%,94.6%,1.03%,0.68%
COc1ccc(-c2cc(N)n(S(=O)(=O)Cc3ccccc3)n2)c(OC)c1,-2.75%,-12.7%,0.27%,101%,96.8%,2.42%,5.13%
Cc1cc(/C=N/n2cnnc2)c(C)n1-c1ccc(OCc2ccc(F)cc2)cc1,-2.2%,32.3%,-5.79%,10.2% (active),11.8% (active),1.71%,8.48%
CCCC(=O)C1=C(O)C(C(=O)OC)C(C)(C)CC1=N (stereo not given),1.4%,-3.15%,-0.38%,100%,101%,1.01%,-0.57%
CCN(CCCNS(=O)(=O)c1ccc2c(c1)CCN2C(C)=O)c1cccc(C)c1,-4.96%,9.51%,-2.74%,75.3%,82.5%,0.28%,4.1%
COc1ccc(-c2nc(CSCC(=O)N3CCN(C(=O)c4ccco4)CC3)c(C)o2)cc1OC,-1.3%,0.055%,-1.9%,106%,103%,-0.54%,5.11%
CC(C)C(NS(=O)(=O)c1ccc2c3c(cccc13)C(=O)N2)C(=O)O (stereo not given),-4.62%,-4.4%,-0.28%,97%,93.6%,1.71%,3.8%
COc1ccccc1-n1c(SC)nc(O)cc1=O,1.24%,-7.61%,0.84%,105%,99%,2.01%,4.2%
CCC(NC(=O)c1ccccc1NC(=O)c1ccco1)C(=O)NC1CCCCC1 (stereo not given),-4.2%,7.98%,-2.29%,89.1%,98.3%,1.35%,2.08%
Nc1c(C(=O)NCc2ccccc2)nnn1Cc1ccccc1,-6.54%,4.1%,1.95%,99.8%,91.2%,1.02%,2.99%
Cc1cc(C(=O)N2CCN(c3ccccn3)CC2)no1,-1.03%,0.795%,0.33%,109%,102%,1.05%,2.86%
O=C(NCc1ccc2c(c1)OCO2)c1cnc2n(c1=O)CCS2,-2.39%,4.35%,-0.06%,95.9%,98%,1.17%,1.93%
C=C(C)CSc1nc2c(c(=O)[nH]c(=O)n2C)n1CCC(C)C,-17.9%,-22.9%,-2.5%,80.8%,80.9%,1.38%,1.85%
Cc1ccc(N(CC(=O)NC2CCC(C)CC2)S(=O)(=O)c2cccnc2)cc1 (stereo not given),4.48%,8.91%,0.07%,98.3%,98.1%,1.15%,-1.86%
CCc1ccc(NC(=O)CSc2nnc(Cn3c(=O)sc4ccccc43)n2C)cc1,-4.66%,-25.2%,-1.98%,104%,97.6%,2.96%,8.29%
NC(=O)C1CCN(C(=O)C2CCN(S(=O)(=O)c3ccccc3)CC2)CC1,-2.18%,12.3%,-1.4%,102%,105%,1.06%,0.84%

Compound,growth inhibition [1],growth inhibition [2],viability increase [3],viability [4],viability [5],inhibition [6],RAM network inhibition [7]
Cc1ccc(CC(=O)N2CCC(c3nc4c(nnn4Cc4ccccc4)c(=O)[nH]3)CC2)cc1,-10.5%,-7.38%,-1.07%,76.9%,78.9%,0.71%,3%
O=c1cc(-c2c(F)c(F)c(F)c(F)c2F)oc2c(F)c(F)c(F)c(F)c12,-8.86%,-6.48%,-7%,1.3% (active),1.25% (active),-0.35%,-1.25%
COc1ccc(-c2c(C)oc3c(CN4CCN(C)CC4)c(O)ccc3c2=O)cc1,-13.2%,-13.7%,-8.83%,106%,96.5%,0.58%,-0.85%
O=C1c2cccc3cccc(c23)C(=O)N1c1nccs1,-1.67%,0%,0.23%,104%,106%,1.98%,6.64%
COc1ccccc1-c1c(C)nn2c(NCCN3CCCC3)cc(C)nc12,-3.48%,0.235%,-1.54%,87.1%,92.6%,0.815%,2.33%
O=C(O)CCC(=O)N1CCc2cc(S(=O)(=O)N3CCN(c4ccc(F)cc4)CC3)ccc21,-4.08%,6.97%,-1.31%,97.4%,99%,1.94%,4.17%
O=C(O)c1cccc(CN2C(=O)CSC2=O)c1,-9.39%,-12.3%,-0.3%,95.7%,97.5%,0.91%,1.41%
Cc1cc(NC(=O)c2cn(C3CCCCC3)c(=O)c3c2c2ccccc2n3C)no1,-5.84%,11.9%,-3.21%,71.7%,71.7%,1.8%,7.54%
C=CCc1cc(/C=N/n2cnnc2)cc(OCC)c1O,-10.7%,-1.86%,-2.46%,102%,94.7%,0.925%,0.6%
COc1ccc(S(=O)(=O)Cc2ccc(C(=O)NCc3ccco3)o2)cc1,-3.02%,-11.6%,-4.28%,104%,97.4%,0.88%,0.47%
Cc1ccc(C(=O)NCc2ccco2)cc1S(=O)(=O)N1CCCCC1,-11.6%,-5.65%,-5.21%,82.9%,85.5%,3%,6.81%
CCCNc1nc2c(c(=O)n(C)c(=O)n2C)n1Cc1ccc(F)cc1,-3.24%,-4.52%,-1.45%,78.8%,79.1%,0.88%,3.07%
CCOc1ccc(C2CC(c3ccccc3C)n3ncnc3N2)cc1 (stereo not given),-6.31%,13.4%,-1.48%,87.3%,77.4%,1.83%,-1.78%
COc1cccc(-c2nn(C)c3sc(C(=O)NCc4ccc5c(c4)OCO5)cc23)c1,2.61%,9.31%,-2.08%,92.6%,82.7%,4.3%,12.7%
Cc1nc(S(=O)(=O)c2ccc(Cl)cc2)c(NCc2ccccc2)o1,-6.92%,-2.45%,-0.96%,94.5%,95.5%,2.39%,4.59%
CCOC(=O)N1CCC(NC(=O)c2cc3c(C)nc4ccccc4c3o2)CC1,-14.7%,-11.2%,-3.16%,92.6%,91.5%,0.54%,3.54%
Cc1cc(NS(=O)(=O)c2ccc(NC(=O)CCCC(=O)O)cc2)nc(C)n1,-5.33%,-3.05%,-1.07%,102%,92.2%,-0.135%,3.87%
